What was measured:
P450 enzymes = conditions: read-out: inhibition of P450 enzymes; previously reported weak inhibitor; cited from earlier work
T. cruzi amastigotes = assay: T. cruzi amastigote growth; format: cell-based, Trypanosoma cruzi; conditions: relative to compound 1
[1] = molecular target: rat protein farnesyltransferase (Rattus norvegicus, UniProt Q02293+Q04631); assay: Rat protein farnesyltransferase inhibition assay; format: biochemical; conditions: for fold reduction in potency/affinity for protein farnesyltransferase compared to 1: relative to compound 1
[2] = molecular target: recombinant Tc-L14DM (lanosterol 14α-demethylase) (Trypanosoma cruzi, UniProt Q7Z1V1); assay: Binding to recombinant Tc-L14DM by difference optical spectroscopy
Sequence of recombinant Tc-L14DM (lanosterol 14α-demethylase) (Q7Z1V1 whole entry): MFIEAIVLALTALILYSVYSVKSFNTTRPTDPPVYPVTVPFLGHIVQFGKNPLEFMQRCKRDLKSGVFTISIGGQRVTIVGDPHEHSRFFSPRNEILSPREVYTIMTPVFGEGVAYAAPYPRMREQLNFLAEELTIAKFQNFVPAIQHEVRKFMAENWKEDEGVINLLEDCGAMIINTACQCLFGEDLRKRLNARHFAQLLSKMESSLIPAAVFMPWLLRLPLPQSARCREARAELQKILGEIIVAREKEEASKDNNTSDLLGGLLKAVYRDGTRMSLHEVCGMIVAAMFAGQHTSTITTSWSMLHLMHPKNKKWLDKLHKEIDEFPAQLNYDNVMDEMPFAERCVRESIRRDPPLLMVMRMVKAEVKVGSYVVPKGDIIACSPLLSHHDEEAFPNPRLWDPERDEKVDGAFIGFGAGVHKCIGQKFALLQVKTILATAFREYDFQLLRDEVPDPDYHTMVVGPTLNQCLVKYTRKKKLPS
Procedure, shortened: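 Difference optical spectroscopy on recombinant T. cruzi lanosterol 14α-demethylase held at 1.4 μM, with test compound added at 200 nM – 2 uM; binding read from the difference spectra.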

SMILES | fold reduction in potency/affinity for protein farnesyltransferase compared to 1 [1] | IC50 [1] | other results
Cn1cncc1[C@@](N)(c1ccc(Cl)cc1)c1ccc2c(c1)c(-c1cccc(Cl)c1)cc(=O)n2C [Compound 1, tipifarnib] |  |  | IC50 (P450 enzymes): > 10000 nM
COC(c1ccc(Cl)cc1)(c1ccc2c(c1)c(-c1cccc(Cl)c1C)cc(=O)n2C)c1cncn1C (stereo not shown) [Compound 2] |  |  | fold more potent at killing T. cruzi amastigotes than 1 (T. cruzi amastigotes): about 10 fold
COC(c1ccc(Cl)cc1)(c1ccc2c(c1)c(-c1cccc(Cl)c1)cc(=O)n2C)c1cncn1C (stereo not shown) [Compound 3] | 100 fold |  | 
COC(c1ccc(Cl)cc1)(c1ccc2c(c1)c(-c1ccccc1)cc(=O)n2C)c1cncn1C (stereo not shown) [Compound 10] | ~ 500 fold |  | 
COC(c1ccc(Cl)cc1)(c1ccc2c(c1)c(-c1c(F)cccc1F)cc(=O)n2C)c1cncn1C (stereo not shown) [Compound 16, 4-(2,6-Difluorophenyl)-6-((4-chlorophenyl)(methoxy)(1-methyl-1H-imidazol-5-yl)methyl)-1-methylquinolin-2(1H)-one] |  |  | Kd [2]: < 1400 nM
COC(c1ccc(Cl)cc1)(c1ccc2c(c1)c(-c1cc(C)cc(C)c1)cc(=O)n2C)c1cncn1C (stereo not shown) [Compound 17] | ~ 600 fold |  | 
Cc1c(Cl)cccc1-c1cc(=O)n(C)c2ccc(C(O)(c3ccc(Cl)cc3)c3cncn3C)cc12 (stereo not shown) [Compound 20, 4-(3-Chloro-2-methylphenyl)-6-((4-chlorophenyl)(hydroxy)(1-methyl-1H-imidazol-5-yl)methyl)-1-methylquinolin-2(1H)-one] |  | 796 nM | 
CNC(c1ccc(Cl)cc1)(c1ccc2c(c1)c(-c1cccc(Cl)c1C)cc(=O)n2C)c1cncn1C (stereo not shown) [Compound 23, 4-(3-chloro-2-methylphenyl)-6-((4-chlorophenyl)(methylamino)(1-methyl-1H-imidazol-5-yl)methyl)-1-methylquinolin-2(1H)-one] |  | 957 nM | 
CCn1cncc1C(OC)(c1ccc(Cl)cc1)c1ccc2c(c1)c(-c1cccc(Cl)c1)cc(=O)n2C (stereo not shown) [Compound 26] | ~ 1,500 fold |  | 
CCn1cncc1C(O)(c1ccc(Cl)cc1)c1ccc2c(c1)c(-c1cccc(Cl)c1)cc(=O)n2C (stereo not shown) [Compound 27] |  | 30 nM | 
